Several values for one entry are separate records, joined by “and”; a condition that tells them apart may be missing. Equal values may be shown once. Read-outs that look alike come from different tables or passages of the source. Each block holds one molecule with its values, some of them ahead of it. {FAM} = fluorescein (FAM) label
What was measured:
[1] = biological target: T1, AGT (Homo sapiens, UniProt P16455); experiment: Sedimentation equilibrium analysis of AGT-DNA complexes; type: binding; settings: mean ± SEM for ≥3 determinations, 4°C
T1 sequence (P16455 with tags, fused parts or gaps limits assumed): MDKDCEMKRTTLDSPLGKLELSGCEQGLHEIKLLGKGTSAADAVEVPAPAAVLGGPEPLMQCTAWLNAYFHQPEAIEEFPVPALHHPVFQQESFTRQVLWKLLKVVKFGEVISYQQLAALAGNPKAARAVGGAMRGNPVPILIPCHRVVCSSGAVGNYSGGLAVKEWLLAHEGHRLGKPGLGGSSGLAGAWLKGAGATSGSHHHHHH

[2] = biological target: T1, AGT; settings: AGT binding single-stranded DNA; for Hill coefficient (n) from anisotropy measurements / Hill coefficient (n) from intensity measurements: 4°C; for Ka from anisotropy measurements: apparent association constant
[3] = biological target: T1, AGT; experiment: DNA alkyltransferase assay; type: biochemical
[4] = biological target: T1, AGT; experiment: Binding of free dye to AGT detected by fluorescence anisotropy
Summary of the method: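 Each step equilibrated 1 h at 4°C before reading anisotropy, with emission intensity also recorded. Fractional saturation Y = (A − A0)/(Amax − A0), where A0 is dye without protein and Amax the saturated complex, plotted against AGT concentration.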

[5] = biological target: T1, AGT; experiment: Mobility shift assay: inhibition of AGT DNA binding; settings: IC50 for inhibition of DNA binding
[6] = biological target: T2, benzyl-AGT (Homo sapiens, UniProt P16455, A204H/G205H/N207H/P202H/P203H/R206H); experiment: Binding of FAM to benzyl-AGT detected by fluorescence anisotropy
T2 sequence (P16455 with tags, fused parts or gaps): T1 sequence (P16455 with tags, fused parts or gaps limits assumed)

[7] = biological target: T2, benzyl-AGT; experiment: Mobility shift titration of 32P-labeled 24-mer DNA with benzyl-AGT; type: binding; settings: AGT modified with O^6-benzylguanine
[8] = biological target: T3, O6-alkylguanine-DNA alkyltransferase (AGT, MGMT) (human, UniProt P16455 1-201); experiment: fluorescence anisotropy
[9] = biological target: T3, O6-alkylguanine-DNA alkyltransferase …; experiment: fluorescence anisotropy; remark: listed apart in the source
[10] = biological target: T3, O6-alkylguanine-DNA alkyltransferase …; experiment: fluorescence anisotropy; remark: listed apart in the source
[11] = biological target: T3, O6-alkylguanine-DNA alkyltransferase …; experiment: fluorescence anisotropy; remark: listed apart in the source

Molecule: 3′-(FAM)-26-mer Oligo F: 5′- AGTCAGTCAGTCAGTCAGTCAGTCAG(FAM) -3′ (DNA AGTCAGTCAGTCAGTCAGTCAGTCAG; DNA, 3' {FAM}, backbone not given here)
Stoichiometry of saturated AGT-DNA complex [1]: 6.38 ± 0.21 | Hill coefficient (n) from anisotropy measurements [2]: 2.13 ± 0.14 | Hill coefficient (n) from intensity measurements [2]: 3.33 ± 0.27 | Ka from anisotropy measurements [2]: 3.30 ± 0.12 × 10^5 M^−1

Molecule: 5′-(FAM)-26-mer Oligo F: 5′- (FAM)AGTCAGTCAGTCAGTCAGTCAGTCAG -3′ (DNA AGTCAGTCAGTCAGTCAGTCAGTCAG; DNA, 5' {FAM}, backbone not given here)
Stoichiometry of saturated AGT-DNA complex [1]: 6.59 ± 0.20 | Hill coefficient (n) from anisotropy measurements [2]: 2.02 ± 0.17 | Hill coefficient (n) from intensity measurements [2]: 2.92 ± 0.62 | Ka from anisotropy measurements [2]: 3.33 ± 0.15 × 10^5 M^−1

Molecule: Nc1nc2c(ncn2[C@@H]2O[C@H](COP(=O)(O)O)[C@@H](O)[C@H]2O)c(=O)[nH]1 [5′-GMP, guanosine 5′ monophosphate]
IC50 [3]: 34.6 µM

Molecule: O=S(=O)(O)c1cccc2c(-c3ccc(Nc4ccccc4)c4c(S(=O)(=O)O)cccc34)ccc(Nc3ccccc3)c12 [Bis-ANS, 4,4′-bis(phenylamino)-[1,1′-Binaphthalene]-5,5′-disulfonic acid]
Kd [4]: 33.1 µM | IC50 [3]: 48.6 µM

Kd ([4]; Kd, apparent, from fluorescence anisotropy data, single-site (1:1) fit, unmodified AGT, 4°C, no DNA): 13 µM and 12.7 µM | IC50 ([5]; duplex 24mer 0.17μM, AGT 3.9μM, 20°C): 76.3 µM | IC50 ([5]; electrophoretic analysis, approximate value): ~76 µM | concentration sufficient to completely inhibit AGT activity [3]: 1.8 mM | Kd [6]: 82.2 µM
Molecule: O=C(O)c1ccc(C(=O)O)c(-c2c3ccc(=O)cc-3oc3cc(O)ccc23)c1 [FAM, 6-Carboxyfluorescein]
apparent binding affinity K (Ka) ([4]; fluorescence anisotropy, Eq. 5 with n = 1, 4°C): 7.84 ± 0.24 × 10^4 M^−1 and 7.8 × 10^4 M^−1

Molecule: Nc1nc(OCc2ccccc2)c2nc[nH]c2n1 [O^6-benzylguanine]
residual AGT activity in DNA repair after treatment ([3]; AGT modified with O^6-benzylguanine (37°C, 50mM Tris, pH 7.6, 1mM EDTA, 5 mM DTT)): < 1% | DNA binding of treated AGT [7]: fully-competent in DNA binding | apparent stoichiometry n of DNA binding ([7]; duplex 24mer DNA): 5.5 ± 0.2

Molecule: Cc1ccc2c(c1)sc(-c1ccc(N(C)C)cc1)[n+]2C [ThT, Thioflavin T]
IC50 [3]: 217 µM

Molecule: Unmodified 16-mer Oligo A: 5′- AGT CAG TCA GTC AGT C -3′ (DNA AGTCAGTCAGTCAGTC; unmodified DNA)
Stoichiometry of saturated AGT-DNA complex [1]: 3.86 ± 0.08

Molecule: Unmodified 26-mer: 5′- AGTCAGTCAGTCAGTCAGTCAGTCAG -3′ (DNA AGTCAGTCAGTCAGTCAGTCAGTCAG; unmodified DNA)
Stoichiometry of saturated AGT-DNA complex [1]: 5.89 ± 0.07

Molecule: AGTCAGTCAGTCAGTC (ssDNA) [3'-FAM-Oligo A]
Ka [8]: 282000 M⁻¹

Molecule: AGTCAGTCAGTCAGTCAGTCAGTCAG (ssDNA) [5'-FAM-Oligo F]
Ka [9]: 333000 M⁻¹

Molecule: AGTCAGTCAGTCAGTCAGTCAGTCAG (ssDNA) [3'-FAM-Oligo F]
Ka [10]: 330000 M⁻¹

Molecule: AGTCAGTCAGTCAGTC (ssDNA) [5'-FAM-Oligo A]
Ka [11]: 295000 M⁻¹
